In ChEMBL document CHEMBL1128400, “Synthesis of some 2-aryl-1,2,4-triazolo[1,5-c][1,3]benzoxazin-5-ones as tools to define the essential pharmacophoric descriptors of a benzodiazepine receptor ligand” (J Med Chem, 1995):

What was measured:
[1] = biological target: T1, GABA-A receptor; anion channel (Bos taurus) (UniProt P10063+P08220+P20237+P08219+P10064+P22300); experiment: inhibition of [3H]flunitrazepam binding to GABA-A benzodiazepine receptor of bovine brain membranes; type: cell membranes; conditions: concentration not given here
[2] = biological target: T1, GABA-A receptor; anion channel (Bos taurus); experiment: Percentage inhibition of [3H]flunitrazepam binding to GABA-A benzodiazepine receptor of bovine brain membranes; type: cell membranes; conditions: concentration not given here
Method in brief: (§1)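 Percent inhibition of [3H]flunitrazepam binding, with test compound at 10 μM. Ethanol used as solvent in one case.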

[3] = biological target: T1, GABA-A receptor; anion channel (Bos taurus); experiment: GABA ratio (where GABA ratio = IC50 (compound) / IC50 (compound + 10 uM GABA)).; type: protein-complex assay
Method in brief: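 Ratio of IC50 for [3H]flunitrazepam displacement measured without GABA to IC50 measured with 10 μM GABA. Used as a rough in vitro gauge of intrinsic activity. Five independent experiments.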

[4] = Binding affinity at bovine Benzodiazepine receptor by [3H]flunitrazepam displacement.
Method in brief: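 [3H]flunitrazepam displacement; IC50 from log-probit plots, converted to Ki. Run for compounds giving enough inhibition in a 10 μM screen.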

[5] = biological target: T1, GABA-A receptor; anion channel (Bos taurus); experiment: Inhibition of [3H]flunitrazepam binding to GABA-A benzodiazepine receptor of bovine brain membranes at 10e-5 M; type: cell membranes; method in brief: as §1

inhibition [1] | inhibition [2] | GR [3] | Ki [4] | inhibition [5] | Compound
47% | – | – | – | – | O=c1oc2cc(Cl)ccc2c2nc(-c3ccccc3F)nn12
– | 0% | – | – | – | O=c1oc2ccccc2c2nc(-c3ccc(Cl)cc3)nn12
– | – | 0.76 | 0.0422 µM | – | O=c1oc2ccc(Cl)cc2c2nc(-c3c(F)cccc3F)nn12
– | – | 0.8 | 0.105 µM | – | O=c1oc2ccc(Cl)cc2c2nc(-c3ccoc3)nn12
– | – | 0.81 | 0.12 µM | – | CCOC(=O)c1nc2c3ccccc3oc(=O)n2n1
– | – | – | – | 45% | COc1ccc2c(c1)oc(=O)n1nc(-c3ccccc3F)nc21
3% | – | – | – | – | O=c1oc2ccc(Cl)cc2c2nc(-c3ccc(Cl)cc3)nn12
– | – | 0.78 | 0.568 µM | – | O=c1oc2ccc(Cl)cc2c2nc(-c3ccccc3)nn12
– | – | 1.2 | 0.125 µM | – | CCOC(=O)c1nc2c3cc(Cl)ccc3oc(=O)n2n1
– | – | 0.95 | 0.0153 µM | – | O=c1oc2ccccc2c2nc(-c3ccccc3F)nn12
– | – | 1.11 | 0.0118 µM | – | O=c1oc2ccc(Cl)cc2c2nc(-c3cccc(F)c3F)nn12
– | – | 0.84 | 0.0279 µM | – | O=c1oc2ccccc2c2nc(-c3ccco3)nn12
– | – | 0.5 | 0.0728 µM | – | COc1ccc(-c2nc3c4cc(Cl)ccc4oc(=O)n3n2)cc1
– | – | 1.31 | 0.3 µM | – | COc1ccc(-c2nc3c4ccccc4oc(=O)n3n2)cc1
– | – | 0.84 | 0.0448 µM | – | Cc1ccc2oc(=O)n3nc(-c4ccccc4F)nc3c2c1
– | – | 0.8 | 0.1 µM | – | O=c1oc2ccc(Cl)cc2c2nc(-c3cccs3)nn12
– | – | 0.9 | 0.0623 µM | – | O=c1oc2ccc(Cl)cc2c2nc(-c3ccco3)nn12
– | – | 0.9 | 0.0052 µM | – | O=c1oc2ccc(Cl)cc2c2nc(-c3ccccc3F)nn12
– | – | 0.98 | 0.132 µM | – | O=c1oc2ccccc2c2nc(-c3ccccc3)nn12
– | – | 1.02 | 0.211 µM | – | O=c1oc2ccc(Cl)cc2c2nc(-c3ccsc3)nn12
– | – | 0.98 | 0.0321 µM | – | O=c1oc2ccccc2c2nc(-c3cccs3)nn12
– | – | 1.13 | 0.0437 µM | – | COc1ccc2oc(=O)n3nc(-c4ccccc4F)nc3c2c1
